Values after ≈ are worked out from the molar mass of the structure shown.
Columns and labels:
[1] = test system: Escherichia coli; assay: Antibacterial activity against Escherichia coli J53 by Etest method; assay type: functional
[2] = test system: Klebsiella pneumoniae; assay: Antibacterial activity against Klebsiella pneumoniae 05-560 by Etest method; assay type: functional
[3] = test system: Escherichia coli; assay: Antibacterial activity against Escherichia coli TOP10 harboring beta-lactamase NDM-1 by Etest method; assay type: functional
How it was run: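 Fragments from BamHI, EcoRI or HindIII digests of K. pneumoniae 05-506 DNA were cloned into vector pK18 and electroporated into E. coli TOP10. Transformants were selected on LB agar with X-gal (30 μg/ml), ceftazidime (6 μg/ml) and kanamycin (25 μg/ml). Susceptibility read by Etest.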

[4] = test system: Escherichia coli; assay: Antibacterial activity against Escherichia coli TOP10 by Etest method; assay type: functional
[5] = test system: Escherichia coli; assay: Antibacterial activity against Escherichia coli J53 harboring beta-lactamase NDM-1 by Etest method; assay type: functional
How it was run: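 Transconjugant of E. coli J53 recipient, mated with donor on blood agar without selection for 18 h. Selected on MacConkey agar with sodium azide (100 μg/ml) plus ceftazidime (8 μg/ml). Transfer confirmed by indole test and PCR for the MBL gene. Susceptibility read by Etest.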

[6] = test system: Escherichia coli; assay: Antibacterial activity against Escherichia coli NF-NDM-1 by Etest method; assay type: functional
[7] = test system: Klebsiella pneumoniae; assay: Ratio of Kcat to Km for Klebsiella pneumoniae 05-560 beta-lactamase IMP1
[8] = test system: Klebsiella pneumoniae; assay: Activity of Klebsiella pneumoniae 05-560 beta-lactamase IMP1 by spectrophotometry
[9] = test system: CC(C)(O/N=C(\C(=O)N[C@@H]1C(=O)N2C(C(=O)[O-])=C(C[n+]3ccccc3)CS[C@H]12)c1csc(N)n1)C(=O)O; assay: (§1) Ratio of Kcat to Km for Klebsiella pneumoniae 05-560 beta-lactamase VIM2
[10] = test system: CC1(C)S[C@@H]2[C@H](NC(=O)Cc3ccccc3)C(=O)N2[C@H]1C(=O)O; assay: as §1
[11] = test system: CCN1CCN(C(=O)N[C@@H](C(=O)N[C@@H]2C(=O)N3[C@@H]2SC(C)(C)[C@@H]3C(=O)O)c2ccccc2)C(=O)C1=O; assay: as §1
[12] = test system: CC(=O)OCC1=C(C(=O)O)N2C(=O)[C@@H](NC(=O)Cc3cccs3)[C@H]2SC1; assay: as §1
[13] = test system: CO/N=C(\C(=O)N[C@@H]1C(=O)N2C(C(=O)O)=C(COC(C)=O)CS[C@H]12)c1csc(N)n1; assay: as §1
[14] = test system: CC(C)(O/N=C(\C(=O)N[C@@H]1C(=O)N2C(C(=O)[O-])=C(C[n+]3ccccc3)CS[C@H]12)c1csc(N)n1)C(=O)O; assay: (§2) Activity of Klebsiella pneumoniae 05-560 beta-lactamase VIM2 by spectrophotometry
[15] = test system: CC1(C)S[C@@H]2[C@H](NC(=O)Cc3ccccc3)C(=O)N2[C@H]1C(=O)O; assay: as §2
[16] = test system: CCN1CCN(C(=O)N[C@@H](C(=O)N[C@@H]2C(=O)N3[C@@H]2SC(C)(C)[C@@H]3C(=O)O)c2ccccc2)C(=O)C1=O; assay: as §2
[17] = test system: CC(=O)OCC1=C(C(=O)O)N2C(=O)[C@@H](NC(=O)Cc3cccs3)[C@H]2SC1; assay: as §2
[18] = test system: CO/N=C(\C(=O)N[C@@H]1C(=O)N2C(C(=O)O)=C(COC(C)=O)CS[C@H]12)c1csc(N)n1; assay: as §2
[19] = test system: CO[C@@]1(NC(=O)Cc2cccs2)C(=O)N2C(C(=O)O)=C(COC(N)=O)CS[C@@H]21; assay: as §2
[20] = substrate: CO/N=C(\C(=O)N[C@@H]1C(=O)N2C(C(=O)O)=C(COC(C)=O)CS[C@H]12)c1csc(N)n1; assay: (§3) Ratio of Kcat to Km for Klebsiella pneumoniae 05-560 beta-lactamase NDM-1
How it was run: (§4)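 NDM-1 was expressed as a His-trx fusion. The cleared lysate (12,000 rpm, 30 min, 4°C) was bound to Ni-NTA agarose and eluted with 300 mM imidazole. The tag was cut off with TEV protease, and the protein was finished by GS320 gel filtration.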

[21] = substrate: CO[C@@]1(NC(=O)Cc2cccs2)C(=O)N2C(C(=O)O)=C(COC(N)=O)CS[C@@H]21; assay: as §3; how it was run: as §4
[22] = substrate: CO/N=C(\C(=O)N[C@@H]1C(=O)N2C(C(=O)[O-])=C(C[N+]3(C)CCCC3)CS[C@H]12)c1csc(N)n1; assay: as §3; how it was run: as §4
[23] = substrate: CC(=O)OCC1=C(C(=O)O)N2C(=O)[C@@H](NC(=O)Cc3cccs3)[C@H]2SC1; assay: as §3; how it was run: as §4
[24] = substrate: CC(C)(O/N=C(\C(=O)N[C@@H]1C(=O)N2C(C(=O)[O-])=C(C[n+]3ccccc3)CS[C@H]12)c1csc(N)n1)C(=O)O; assay: as §3; how it was run: as §4
[25] = substrate: C[C@@H](O)[C@H]1C(=O)N2C(C(=O)O)=C(SCCNC=N)C[C@H]12; assay: as §3; how it was run: as §4
[26] = substrate: CC1(C)S[C@@H]2[C@H](NC(=O)Cc3ccccc3)C(=O)N2[C@H]1C(=O)O; assay: as §3; how it was run: as §4
[27] = substrate: CCN1CCN(C(=O)N[C@@H](C(=O)N[C@@H]2C(=O)N3[C@@H]2SC(C)(C)[C@@H]3C(=O)O)c2ccccc2)C(=O)C1=O; assay: as §3; how it was run: as §4
[28] = substrate: CC1(C)S[C@@H]2[C@H](NC(=O)[C@H](N)c3ccccc3)C(=O)N2[C@H]1C(=O)O; assay: as §3; how it was run: as §4
[29] = substrate: CO/N=C(\C(=O)N[C@@H]1C(=O)N2C(C(=O)O)=C(COC(C)=O)CS[C@H]12)c1csc(N)n1; assay: (§5) Activity of Klebsiella pneumoniae 05-560 beta-lactamase NDM-1 by spectrophotometry; how it was run: as §4
[30] = substrate: CO[C@@]1(NC(=O)Cc2cccs2)C(=O)N2C(C(=O)O)=C(COC(N)=O)CS[C@@H]21; assay: as §5; how it was run: as §4
[31] = substrate: CO/N=C(\C(=O)N[C@@H]1C(=O)N2C(C(=O)[O-])=C(C[N+]3(C)CCCC3)CS[C@H]12)c1csc(N)n1; assay: as §5; how it was run: as §4
[32] = substrate: CC(=O)OCC1=C(C(=O)O)N2C(=O)[C@@H](NC(=O)Cc3cccs3)[C@H]2SC1; assay: as §5; how it was run: as §4
[33] = substrate: CC(C)(O/N=C(\C(=O)N[C@@H]1C(=O)N2C(C(=O)[O-])=C(C[n+]3ccccc3)CS[C@H]12)c1csc(N)n1)C(=O)O; assay: as §5; how it was run: as §4
[34] = substrate: C[C@@H](O)[C@H]1C(=O)N2C(C(=O)O)=C(SCCNC=N)C[C@H]12; assay: as §5; how it was run: as §4
[35] = substrate: CC1(C)S[C@@H]2[C@H](NC(=O)Cc3ccccc3)C(=O)N2[C@H]1C(=O)O; assay: as §5; how it was run: as §4
[36] = substrate: CCN1CCN(C(=O)N[C@@H](C(=O)N[C@@H]2C(=O)N3[C@@H]2SC(C)(C)[C@@H]3C(=O)O)c2ccccc2)C(=O)C1=O; assay: as §5; how it was run: as §4
[37] = substrate: CC1(C)S[C@@H]2[C@H](NC(=O)[C@H](N)c3ccccc3)C(=O)N2[C@H]1C(=O)O; assay: as §5; how it was run: as §4

CO/N=C(\C(=O)N[C@@H]1C(=O)N2C(C(=O)O)=C(COC(N)=O)CS[C@H]12)c1ccco1 [CEFUROXIME]
MIC [1]: 8 µg/mL (≈ 18.9 µM)
MIC [2]: > 256 µg/mL
MIC [3]: > 256 µg/mL
MIC [4]: 8 µg/mL (≈ 18.9 µM)
MIC [5]: > 256 µg/mL
MIC [6]: > 256 µg/mL

CC(=O)OCC1=C(C(=O)O)N2C(=O)[C@@H](NC(=O)Cc3cccs3)[C@H]2SC1 [CEPHALOTHIN]
MIC [1]: 4 µg/mL (≈ 10.1 µM)
MIC [2]: > 256 µg/mL
kcat/Km [7]: 2.4e+06 M⁻¹ s⁻¹
MIC [3]: > 256 µg/mL
MIC [4]: 8 µg/mL (≈ 20.2 µM)
Km [8]: 21 µM
kcat [8]: 48 s⁻¹
MIC [5]: > 256 µg/mL
MIC [6]: > 256 µg/mL

O=C(O)c1cn(C2CC2)c2cc(N3CCNCC3)c(F)cc2c1=O [CIPROFLOXACIN]
MIC [1]: 0.032 µg/mL (≈ 0.0966 µM)
MIC [2]: > 256 µg/mL
MIC [5]: 0.047 µg/mL (≈ 0.142 µM)

C[C@@H](O)[C@H]1C(=O)N2C(C(=O)O)=C(SCCNC=N)C[C@H]12 [IMIPENEM ANHYDROUS]
MIC [2]: > 256 µg/mL
kcat/Km [7]: 1.2e+06 M⁻¹ s⁻¹
MIC [3]: 12 µg/mL (≈ 40.1 µM)
MIC [4]: 0.094 µg/mL (≈ 0.314 µM)
Km [8]: 39 µM
kcat [8]: 46 s⁻¹
MIC [5]: 16 µg/mL (≈ 53.4 µM)
MIC [6]: > 32 µg/mL

C[C@@H](O)[C@H]1C(=O)N2C(C(=O)O)=C(S[C@@H]3CN[C@H](C(=O)N(C)C)C3)[C@H](C)[C@H]12 [MEROPENEM]
MIC [1]: 0.064 µg/mL (≈ 0.167 µM)
MIC [2]: > 256 µg/mL
MIC [3]: 12 µg/mL (≈ 31.3 µM)
MIC [4]: 0.064 µg/mL (≈ 0.167 µM)
MIC [5]: > 32 µg/mL
MIC [6]: > 32 µg/mL

CCN1CCN(C(=O)N[C@@H](C(=O)N[C@@H]2C(=O)N3[C@@H]2SC(C)(C)[C@@H]3C(=O)O)c2ccccc2)C(=O)C1=O [PIPERACILLIN]
MIC [1]: 1 µg/mL (≈ 1.93 µM)
MIC [2]: > 256 µg/mL
MIC [4]: 0.5 µg/mL (≈ 0.966 µM)
MIC [5]: > 256 µg/mL
MIC [6]: > 256 µg/mL

COLISTIN
MIC [1]: 0.25 µg/mL
MIC [2]: 0.75 µg/mL
MIC [3]: 0.38 µg/mL
MIC [4]: 0.38 µg/mL
MIC [5]: 0.25 µg/mL
MIC [6]: 0.25 µg/mL

Metallo-beta-lactamase VIM-2 (Klebsiella pneumoniae) (from UniProt Q3Y6Q3)
kcat/Km [9]: 900000 M⁻¹ s⁻¹
kcat/Km [10]: 1.14e+06 M⁻¹ s⁻¹
kcat/Km [11]: 450000 M⁻¹ s⁻¹
kcat/Km [12]: 1.28e+06 M⁻¹ s⁻¹
kcat/Km [13]: 860000 M⁻¹ s⁻¹
Km [14]: 98 µM
kcat [14]: 89 s⁻¹
Km [15]: 49 µM
kcat [15]: 56 s⁻¹
Km [16]: 72 µM
kcat [16]: 33 s⁻¹
Km [17]: 44 µM
kcat [17]: 57 s⁻¹
Km [18]: 32 µM
Km [19]: 24 µM
kcat [19]: 3 s⁻¹

B1: Metallo-beta-lactamase type 2 (Klebsiella pneumoniae), C7C422 (protein)
chain: MELPNIMHPVAKLSTALAAALMLSGCMPGEIRPTIGQQMETGDQRFGDLVFRQLAPNVWQHTSYLDMPGFGAVASNGLIVRDGGRVLVVDTAWTDDQTAQILNWIKQEINLPVALAVVTHAHQDKMGGMDALHAAGIATYANALSNQLAPQEGMVAAQHSLTFAANGWVEPATAPNFGPLKVFYPGPGHTSDNITVGIDGTDIAFGGCLIKDSKAKSLGNLGDADTEHYAASARAFGAAFPKASMIVMSHSAPDSRAAITHTARMADKLR
kcat/Km [20]: 580000 M⁻¹ s⁻¹
kcat/Km [21]: 20000 M⁻¹ s⁻¹
kcat/Km [22]: 170000 M⁻¹ s⁻¹
kcat/Km [23]: 400000 M⁻¹ s⁻¹
kcat/Km [24]: 30000 M⁻¹ s⁻¹
kcat/Km [25]: 210000 M⁻¹ s⁻¹
kcat/Km [26]: 680000 M⁻¹ s⁻¹
kcat/Km [27]: 1.17e+06 M⁻¹ s⁻¹
kcat/Km [28]: 660000 M⁻¹ s⁻¹
Km [29]: 10 µM
kcat [29]: 6 s⁻¹
kcat [30]: 1 s⁻¹
Km [31]: 77 µM
kcat [31]: 13 s⁻¹
Km [32]: 10 µM
kcat [32]: 4 s⁻¹
Km [33]: 181 µM
kcat [33]: 5 s⁻¹
Km [34]: 94 µM
kcat [34]: 20 s⁻¹
Km [35]: 16 µM
kcat [35]: 11 s⁻¹
kcat [36]: 14 s⁻¹
Km [37]: 22 µM
kcat [37]: 15 s⁻¹
